From ChEMBL document CHEMBL1131301, “Tyrosine kinase inhibitors. 14. Structure-activity relationships for methylamino-substituted derivatives of 4-[(3-bromophenyl)amino]-6-(methylamino)-pyrido[3,4-d]pyrimidine (PD 158780), a potent and specific inhibitor of the tyrosine kinase activity of receptors for the EGF family of growth factors” (J Med Chem, 1998)
In brackets after ≈: the same amount, converted by molar mass. Each block holds one compound with its values, some of them ahead of it.

Assays:
[1] = target: T1, Epidermal growth factor receptor (Homo sapiens, UniProt P00533); experiment: Inhibition of autophosphorylation of epidermal growth factor receptor in A431 cells in culture
T1 sequence (P00533 whole entry): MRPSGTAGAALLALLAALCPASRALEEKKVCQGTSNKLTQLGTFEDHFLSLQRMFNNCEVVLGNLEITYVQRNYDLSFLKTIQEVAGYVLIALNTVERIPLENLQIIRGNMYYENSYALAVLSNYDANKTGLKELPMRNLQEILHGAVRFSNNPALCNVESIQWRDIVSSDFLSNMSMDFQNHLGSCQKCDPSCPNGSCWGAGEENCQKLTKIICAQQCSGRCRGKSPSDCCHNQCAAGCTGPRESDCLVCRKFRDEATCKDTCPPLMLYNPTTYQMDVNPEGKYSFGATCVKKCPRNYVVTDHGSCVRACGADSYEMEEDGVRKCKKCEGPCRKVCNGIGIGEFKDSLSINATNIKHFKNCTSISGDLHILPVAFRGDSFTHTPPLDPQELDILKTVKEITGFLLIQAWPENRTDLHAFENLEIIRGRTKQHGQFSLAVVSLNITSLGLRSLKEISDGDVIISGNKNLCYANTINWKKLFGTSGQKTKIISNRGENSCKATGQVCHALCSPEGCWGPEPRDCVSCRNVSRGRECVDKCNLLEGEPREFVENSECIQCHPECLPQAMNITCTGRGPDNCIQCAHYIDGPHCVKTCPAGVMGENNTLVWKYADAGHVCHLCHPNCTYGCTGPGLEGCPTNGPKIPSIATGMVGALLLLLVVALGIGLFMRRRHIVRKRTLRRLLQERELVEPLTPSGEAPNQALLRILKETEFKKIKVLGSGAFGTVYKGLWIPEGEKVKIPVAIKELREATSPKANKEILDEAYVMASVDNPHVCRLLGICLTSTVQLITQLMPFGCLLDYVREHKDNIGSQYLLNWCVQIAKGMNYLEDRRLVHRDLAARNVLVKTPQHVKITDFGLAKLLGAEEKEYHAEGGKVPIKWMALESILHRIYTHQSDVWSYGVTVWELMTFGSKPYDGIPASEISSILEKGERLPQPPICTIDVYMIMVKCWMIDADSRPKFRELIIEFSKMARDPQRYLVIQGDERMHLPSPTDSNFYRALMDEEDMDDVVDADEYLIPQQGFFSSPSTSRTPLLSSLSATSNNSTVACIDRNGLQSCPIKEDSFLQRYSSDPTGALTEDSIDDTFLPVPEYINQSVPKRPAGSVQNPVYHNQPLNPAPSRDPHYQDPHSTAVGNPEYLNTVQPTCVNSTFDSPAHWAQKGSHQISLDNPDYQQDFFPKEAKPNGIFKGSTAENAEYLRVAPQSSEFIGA

[2] = Aqueous solubility ([…] degree C); format: physicochemical; conditions: for solubility: water, read-out: S; for S: buffer
[3] = target: T1, Epidermal growth factor receptor; experiment: Inhibit of phosphorylation of a tyrosine/glutamic acid copolymer by epidermal growth factor receptor prepared from human A431 carcinoma cell vesicles by immunoaffinity chromatography.
[4] = target: T1, Epidermal growth factor receptor; experiment: Inhibition of EGF-dependent autophosphorylation of EGF-R in A431 cells
[5] = target: Receptor tyrosine-protein kinase erbB-2 (Homo sapiens, UniProt P04626); experiment: Inhibition of heregulin-dependent autophosphorylation of ErbB2 receptor in MDA-MB-453 cells; format: functional, cell-based
Sequence of Receptor tyrosine-protein kinase erbB-2 (P04626 whole entry, the tested form may be a part): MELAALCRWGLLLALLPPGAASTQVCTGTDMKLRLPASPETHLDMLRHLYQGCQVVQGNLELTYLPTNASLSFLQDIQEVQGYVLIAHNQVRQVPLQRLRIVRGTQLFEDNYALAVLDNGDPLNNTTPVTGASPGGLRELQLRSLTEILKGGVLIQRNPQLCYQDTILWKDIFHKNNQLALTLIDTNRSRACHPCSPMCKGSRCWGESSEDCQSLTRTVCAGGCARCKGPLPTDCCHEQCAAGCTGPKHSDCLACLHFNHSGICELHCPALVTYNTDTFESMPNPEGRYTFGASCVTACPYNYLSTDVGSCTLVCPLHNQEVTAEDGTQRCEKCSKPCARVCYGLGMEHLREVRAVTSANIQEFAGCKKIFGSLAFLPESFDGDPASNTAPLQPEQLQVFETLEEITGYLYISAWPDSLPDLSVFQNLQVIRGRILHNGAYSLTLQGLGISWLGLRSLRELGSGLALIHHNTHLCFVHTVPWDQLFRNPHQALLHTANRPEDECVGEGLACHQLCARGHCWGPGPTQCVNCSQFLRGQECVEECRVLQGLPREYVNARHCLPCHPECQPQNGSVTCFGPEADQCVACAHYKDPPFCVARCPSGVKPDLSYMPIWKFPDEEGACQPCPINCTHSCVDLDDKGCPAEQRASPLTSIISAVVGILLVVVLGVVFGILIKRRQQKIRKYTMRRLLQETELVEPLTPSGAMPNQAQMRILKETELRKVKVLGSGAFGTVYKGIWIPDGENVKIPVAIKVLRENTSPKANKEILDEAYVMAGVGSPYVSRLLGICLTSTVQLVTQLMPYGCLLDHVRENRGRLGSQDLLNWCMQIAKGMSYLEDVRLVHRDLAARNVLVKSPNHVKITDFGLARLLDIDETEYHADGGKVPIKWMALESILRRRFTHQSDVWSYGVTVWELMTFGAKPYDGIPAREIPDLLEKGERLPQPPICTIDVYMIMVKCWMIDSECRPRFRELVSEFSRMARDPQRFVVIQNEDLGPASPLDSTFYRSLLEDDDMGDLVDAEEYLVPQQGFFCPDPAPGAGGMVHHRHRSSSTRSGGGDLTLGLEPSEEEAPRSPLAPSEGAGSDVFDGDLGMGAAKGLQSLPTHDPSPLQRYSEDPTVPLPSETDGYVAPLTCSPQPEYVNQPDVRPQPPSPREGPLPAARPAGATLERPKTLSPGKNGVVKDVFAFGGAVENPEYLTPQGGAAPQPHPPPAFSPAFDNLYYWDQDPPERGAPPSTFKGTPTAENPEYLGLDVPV

SK-OV-3 [6] = experiment: Difference in days for treated (T) and control (C) SKOV-3 tumor fragments to reach 750 mg in mice at 30 mg/kg ip dose, administration days 10-14,17-21,24-28; format: functional; conditions: route intraperitoneal
Mus musculus [7] = experiment: Difference in days for treated (T) and control (C) EGFR tumor fragments to reach 750 mg in mice at 38 mg/kg ip dose, administration days 1-15; format: functional; conditions: route intraperitoneal
Mus musculus [8] = experiment: Difference in days for treated (T) and control (C) EGFR tumor fragments to reach 750 mg in mice at 400 mg/kg peroral dose, administration days 1-15; format: functional; conditions: route oral
MCF7 [9] = experiment: Difference in days for treated (T) and control (C) MCF-7 tumor fragments to reach 750 mg in mice at 25 mg/kg ip dose, administration days 1-15; format: functional; conditions: route intraperitoneal
MCF7 [10] = experiment: Difference in days for treated (T) and control (C) MCF-7 tumor fragments to reach 750 mg in mice at 50 mg/kg ip dose, administration days 1-15; format: functional; conditions: route intraperitoneal
A-431 [11] = experiment: Ratio of treated and control A431 median tumor mass*100% in mice at 100 mg/kg peroral dose, days 7-21 administration; format: functional; conditions: route oral
Procedure, shortened: (§1)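 Nude mice (NCr nu/nu, 18-22 g) were randomized and implanted sc with tumor fragments in the right axilla on day 0. Tumor lines were A431 epidermoid, NIH 3T3 fibroblasts transfected with human EGFR, and MCF-7 breast. Dosing was ip or oral, by average cage weight, with 6 mice/dose group. Vehicle was 6% dimethylacetamide/94% 50 mM sodium lactate pH 4.0 (suspension), or isethionate salt in water.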

Mus musculus [12] = experiment: Ratio of treated and control EGFR median tumor mass*100% in mice at 38 mg/kg ip dose, days 1-15 administration; format: functional; conditions: route intraperitoneal; procedure, shortened: as §1
Mus musculus [13] = experiment: Ratio of treated and control EGFR median tumor mass*100% in mice at 400 mg/kg peroral dose, days 1-15 administration; format: functional; conditions: route oral; procedure, shortened: as §1
MCF7 [14] = experiment: Ratio of treated and control MCF-7 median tumor mass*100% in mice at 25 mg/kg ip dose, days 1-15 administration; format: functional; conditions: route intraperitoneal; procedure, shortened: as §1
MCF7 [15] = experiment: Ratio of treated and control MCF-7 median tumor mass*100% in mice at 50 mg/kg ip dose, days 1-15 administration; format: functional; conditions: route intraperitoneal; procedure, shortened: as §1
A-431 [16] = experiment: Difference in days for treated (T) and control (C) A431 tumors to reach 750 mg in mice at 75 mg/kg ip dose, days 7-21 administration; format: functional; conditions: route intraperitoneal; procedure, shortened: as §1
SK-OV-3 [17] = experiment: Ratio of treated and control SKOV-3 median tumor mass*100% in mice at 30 mg/kg ip dose, days 10-14,17-21,24-28 administration; format: functional; conditions: route intraperitoneal
Mus musculus [18] = experiment: Net reduction in EGFR tumor burden between the first and last treatments in mice at 400 mg/kg peroral dose, days 1-15 administration; format: functional; conditions: route oral
Procedure, shortened: (§2)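 NCr nu/nu nude mice (18-22 g) were randomized and implanted sc with A431 epidermoid, human-EGFR-transfected NIH 3T3 fibroblast, or MCF-7 breast tumor fragments in the right axilla on day 0. Dosing was ip or oral, by average cage weight, with 6 mice per dose group. Log net cell kill is the net reduction in tumor burden between the first and last treatments.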

Mus musculus [19] = experiment: Net reduction in EGFR tumor burden between the first and last treatments in mice at 38 mg/kg ip dose, days 1-15 administration; format: functional; conditions: route intraperitoneal; procedure, shortened: as §1
MCF7 [20] = experiment: Net reduction in MCF-7 tumor burden between the first and last treatments in mice at 25 mg/kg ip dose, days 1-15 administration; format: functional; conditions: route intraperitoneal; procedure, shortened: as §2
A-431 [21] = experiment: Difference in days for treated (T) and control (C) A431 tumor fragments to reach 750 mg in mice at 100 mg/kg peroral dose, administration days 7-21; format: functional; conditions: route oral
MCF7 [22] = experiment: Weight change in MCF-7 tumor bearing mice at 25 mg/kg ip dose, days 1-15 administration; format: functional; conditions: route intraperitoneal
MCF7 [23] = experiment: Weight change in MCF-7 tumor bearing mice at 50 mg/kg ip dose, days 1-15 administration; format: functional, organism-based; parameters: dose 50 mg/kg
A-431 [24] = experiment: Weight change in A431 tumor bearing mice at 100 mg/kg peroral dose, days 7-21 administration; format: functional; conditions: route oral
A-431 [25] = experiment: Weight change in A431 tumor bearing mice at 75 mg/kg ip dose, days 7-21 administration; format: functional; conditions: route intraperitoneal
Mus musculus [26] = experiment: Weight change of EGFR tumor bearing mice at 38 mg/kg ip dose, days 1-15 administration; format: functional; conditions: route intraperitoneal
Mus musculus [27] = experiment: Weight change of EGFR tumor bearing mice at 400 mg/kg peroral dose, days 1-15 administration; format: functional
SK-OV-3 [28] = experiment: Weight change in SKOV-3 tumor bearing mice at 30 mg/kg ip dose, days 10-14,17-21,24-28 administration; format: functional; conditions: route intraperitoneal
A-431 [29] = experiment: Ratio of treated and control A431 median tumor mass*100% in mice at 75 mg/kg dose
[30] = target: T1, Epidermal growth factor receptor; experiment: Inhibition of tyrosine/glutamic acid copolymer phosphorylation by epidermal growth factor receptor prepared of human A431
Mus musculus [31] = experiment: Ratio of the median treated EGFR tumor mass (mg)/median control mass*100% in mice at 38 mg/kg dose, ip b.i.d. days 1-15 administration; format: functional; conditions: route intraperitoneal; procedure, shortened: as §1

Structure (SMILES): CNc1cc2c(Nc3cccc(Br)c3)ncnc2cn1
IC50 [4]: 13 nM
solubility [2]: 0.1 mM (≈ 33 µg/mL)
IC50 [5]: 52 nM
T-C (SK-OV-3 [6]): 0.8 days
T-C (Mus musculus [7]): 3.7 days
T-C (Mus musculus [8]): 1.2 days
T-C (MCF7 [9]): 11.2 days
T-C (MCF7 [10]): 15.2 days
T/C (A-431 [11]): 38%
T/C (Mus musculus [12]): 38%
T/C (Mus musculus [13]): 67%
T/C (MCF7 [14]): 14%
T/C (MCF7 [15]): 27%
T-C (A-431 [16]): 8.4 days
T/C (SK-OV-3 [17]): 67%
Net cell kill (Mus musculus [18]): -1.3 log10
log net cell kill (Mus musculus [19]): -1
Net cell kill (MCF7 [20]): -0.1 log10
T-C (A-431 [21]): 16 days
Weight change (MCF7 [22]): -0.2 g
Weight change (MCF7 [23]): Weight gain
Weight change (A-431 [24]): -1.3 g
Weight change (A-431 [25]): -0.8 g
Weight change (Mus musculus [26]): -0.1 g
Weight change (Mus musculus [27]): Weight gain
Weight change (SK-OV-3 [28]): -1.6 g
T/C (A-431 [29]): 41%

Structure (SMILES): Cc1cccc(Nc2ncnc3cnc(N(C)C)cc23)c1
solubility [2]: 0.02 mM (≈ 5.59 µg/mL)
IC50 [3]: 2.8 nM

Structure (SMILES): CNc1cc2c(Nc3cccc(C)c3)ncnc2cn1
IC50 [1]: 23 nM
IC50 [30]: 0.45 nM
T-C (Mus musculus [7]): 2 days
Weight change (Mus musculus [26]): -0.9 g
T/C (Mus musculus [31]): 68%

Structure (SMILES): CN(C)c1cc2c(Nc3cccc(Br)c3)ncnc2cn1
solubility [2]: 0.06 mM (≈ 20.7 µg/mL)

Structure (SMILES): CN(C)CCN(C)c1cc2c(Nc3cccc(Br)c3)ncnc2cn1
solubility [2]: 39 mM (≈ 15700 µg/mL)

Structure (SMILES): Cc1nc(Nc2cccc(Br)c2)c2cc(NCCN3CCOCC3)ncc2n1
IC50 [3]: 117 nM

Structure (SMILES): Brc1cccc(Nc2ncnc3cnc(NCCc4ccccn4)cc23)c1
IC50 [1]: 8.1 nM
solubility [2]: 17 mM (≈ 7160 µg/mL)
IC50 [3]: 1.2 nM

Structure (SMILES): Brc1cccc(Nc2ncnc3cnc(NCCc4c[nH]cn4)cc23)c1
IC50 [1]: 6.3 nM
solubility [2]: 15 mM (≈ 6150 µg/mL)
IC50 [3]: 0.78 nM

Structure (SMILES): CN(CC(O)CO)c1cc2c(Nc3cccc(Br)c3)ncnc2cn1 (stereo not drawn)
solubility [2]: 0.18 mM (≈ 72.8 µg/mL)
IC50 [3]: 0.56 nM

Structure (SMILES): Cc1cccc(Nc2ncnc3cnc(NCCN4CCOCC4)cc23)c1
S [2]: > 40 mM

The remaining lines, values ahead:

IC50 [1]: 71 nM
solubility [2]: 36 mM (≈ 16100 µg/mL)
IC50 [3]: 0.93 nM
Structure (SMILES): OCCN(CCO)CCNc1cc2c(Nc3cccc(Br)c3)ncnc2cn1

solubility [2]: 0.02 mM (≈ 7.2 µg/mL)
IC50 [3]: 0.19 nM
Structure (SMILES): OCCNc1cc2c(Nc3cccc(Br)c3)ncnc2cn1

IC50 [1]: 19 nM
solubility [2]: 38 mM (≈ 15800 µg/mL)
IC50 [3]: 1.8 nM
Structure (SMILES): CN(C)CCCCNc1cc2c(Nc3cccc(Br)c3)ncnc2cn1

IC50 [1]: 230 nM
solubility [2]: 20 mM (≈ 9230 µg/mL)
IC50 [3]: 0.35 nM
Structure (SMILES): OCCN(CCO)CCCNc1cc2c(Nc3cccc(Br)c3)ncnc2cn1

IC50 [1]: 5.9 nM
S [2]: > 44 mM
IC50 [3]: 1 nM
Structure (SMILES): Brc1cccc(Nc2ncnc3cnc(NCCCN4CCOCC4)cc23)c1

IC50 [1]: 449 nM
solubility [2]: 38 mM (≈ 14800 µg/mL)
IC50 [3]: 0.27 nM
Structure (SMILES): O=C(O)CCNc1cc2c(Nc3cccc(Br)c3)ncnc2cn1
